Results on 3 molecules are retold here after ChEMBL document CHEMBL3259768, “Structure-activity relationships for vitamin D3-based aromatic a-ring analogues as hedgehog pathway inhibitors” (J Med Chem, 2014).

Test system in one assay: not listed separately
In words: Inhibition of hedgehog signaling pathway-mediated PTCH mRNA expression in human DaOY cells after 24 hrs by RT-PCR analysis. Format: cell-based.
Conditions: not given
The essentials:
(§1)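 ASZ001 (murine BCC) or DAOY (human medulloblastoma) cells given analogue at a range of concentrations. Gli1 and Ptch mRNA quantified by qPCR. IC50 given as mean ± SEM of at least two experiments in triplicate.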
A word on the IC50: it is the concentration at which inhibition is half-maximal. A low value points to inhibition by little substance. For the molecule `CC(C)CCC[C@@H](C)[C@H]1CC[C@H]2[C@@H](OC(=O)c3cc(O)c(O)c(O)c3)CCC[C@]12C`, the IC50 is > 10 µM.

Consider `CC(C)CCC[C@@H](C)[C@H]1CC[C@H]2[C@@H](OC(=O)c3ccc(N)cc3)CCC[C@]12C`, for which the IC50 was > 10 µM.

Regarding `CC(C)CCC[C@@H](C)[C@H]1CC[C@H]2[C@@H](OC(=O)c3cc(O)cc(O)c3)CCC[C@]12C`, the IC50 was > 10 µM.

Test system in a further assay: not listed separately
Description: Inhibition of hedgehog signaling pathway-mediated GLI1 mRNA expression in mouse ASZ001 cells after 24 hrs by RT-PCR analysis. The conditions noted are these: ASZ001, 24 h. Format: cell-based. In outline: as §1
Consider `CC(C)CCC[C@@H](C)[C@H]1CC[C@H]2[C@@H](OC(=O)c3cc(O)c(O)c(O)c3)CCC[C@]12C`, for which the concentration for half-maximal inhibition (IC50) came to 8.1 µM.

Molecule `CC(C)CCC[C@@H](C)[C@H]1CC[C@H]2[C@@H](OC(=O)c3ccc(N)cc3)CCC[C@]12C` came in with a half-maximal inhibitory concentration (IC50) of 5.3 µM.

In the case of `CC(C)CCC[C@@H](C)[C@H]1CC[C@H]2[C@@H](OC(=O)c3cc(O)cc(O)c3)CCC[C@]12C`, inhibition was half-maximal at 4.1 µM (IC50).

Test system in a further assay: not listed separately
Description: Inhibition of hedgehog signaling pathway-mediated GLI1 mRNA expression in human DaOY cells after 24 hrs by RT-PCR analysis. In kind it is cell-based.
Conditions: not given
In outline: as §1
In the case of `CC(C)CCC[C@@H](C)[C@H]1CC[C@H]2[C@@H](OC(=O)c3cc(O)c(O)c(O)c3)CCC[C@]12C`, 9.2 µM corresponded to half-maximal inhibition (IC50).

Consider `CC(C)CCC[C@@H](C)[C@H]1CC[C@H]2[C@@H](OC(=O)c3ccc(N)cc3)CCC[C@]12C`, for which the IC50 is > 10 µM.

Molecule `CC(C)CCC[C@@H](C)[C@H]1CC[C@H]2[C@@H](OC(=O)c3cc(O)cc(O)c3)CCC[C@]12C` displayed an IC50 of 5.7 µM.

Test system in another assay: not listed separately
In words: Inhibition of hedgehog signaling pathway-mediated GLI1 mRNA expression in mouse C3H10T1/2 cells assessed as residual activity at 5 uM after 24 hrs by RT-PCR analysis relative to 20alpha-hydroxycholesterol/22(S)-hydroxycholesterol. Format: cell-based. The conditions noted are these: C3H 10T1/2. In outline:
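C3H10T1/2 cells co-treated with analogue and the oxysterol Hh activators 20α-hydroxycholesterol plus 22(S)-hydroxycholesterol (5 μM each) for 24 h. Gli1 mRNA measured by qPCR as % of OHC-only control (100%). Analogue at 5 μM, or at 0.5 μM where stated.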
Take `CC(C)CCC[C@@H](C)[C@H]1CC[C@H]2[C@@H](OC(=O)c3cc(O)c(O)c(O)c3)CCC[C@]12C`: the Activity worked out at 5.1%.

`CC(C)CCC[C@@H](C)[C@H]1CC[C@H]2[C@@H](OC(=O)c3ccc(N)cc3)CCC[C@]12C`: the Activity is 15.4%.

Turning to `CC(C)CCC[C@@H](C)[C@H]1CC[C@H]2[C@@H](OC(=O)c3cc(O)cc(O)c3)CCC[C@]12C`, the Activity came to 8.6%.

Another assay deals with T1, Vitamin D3 receptor (Homo sapiens) (UniProt P11473).
T1 sequence (whole entry): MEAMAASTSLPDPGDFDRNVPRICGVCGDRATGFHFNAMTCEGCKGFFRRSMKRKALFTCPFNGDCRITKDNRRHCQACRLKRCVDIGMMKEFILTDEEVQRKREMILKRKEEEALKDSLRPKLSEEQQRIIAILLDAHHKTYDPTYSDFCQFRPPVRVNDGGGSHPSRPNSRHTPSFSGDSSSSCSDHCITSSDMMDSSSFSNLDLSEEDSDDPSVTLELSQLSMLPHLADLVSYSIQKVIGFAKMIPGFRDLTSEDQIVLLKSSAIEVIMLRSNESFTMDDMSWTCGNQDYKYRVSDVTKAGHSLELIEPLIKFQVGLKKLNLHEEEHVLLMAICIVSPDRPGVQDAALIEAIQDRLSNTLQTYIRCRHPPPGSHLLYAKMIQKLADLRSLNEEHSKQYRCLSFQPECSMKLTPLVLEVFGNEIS
In words: Competitive binding affinity to full length human VDR by fluorescence polarization assay.
Conditions: not given
The essentials: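 Fluorescence polarization competition against a tight-binding fluorescent ligand on full-length human VDR. Tested at up to 100 μM, with calcitriol as positive control. At least two separate experiments.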
(In general: Polarisation of emitted light reports the rotation of a fluorescent probe.)
Turning to `CC(C)CCC[C@@H](C)[C@H]1CC[C@H]2[C@@H](OC(=O)c3cc(O)c(O)c(O)c3)CCC[C@]12C`, the Activity is > 100 µM.

Turning to `CC(C)CCC[C@@H](C)[C@H]1CC[C@H]2[C@@H](OC(=O)c3ccc(N)cc3)CCC[C@]12C`, the Activity is > 100 µM.

As to `CC(C)CCC[C@@H](C)[C@H]1CC[C@H]2[C@@H](OC(=O)c3cc(O)cc(O)c3)CCC[C@]12C`, the Activity was > 100 µM.

Test system in another assay: not listed separately
Description: Inhibition of hedgehog signaling pathway-mediated GLI1 mRNA expression in mouse C3H10T1/2 cells after 24 hrs by RT-PCR analysis. The note with it: C3H 10T1/2. In kind it is cell-based. In outline: (§2)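 OHC-stimulated C3H10T1/2 cells (20α- and 22(S)-hydroxycholesterol, 5 μM each) given analogue at a range of concentrations. Gli1 and Ptch mRNA quantified by qPCR. IC50 given as mean ± SEM of at least two experiments run in triplicate.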
On to `CC(C)CCC[C@@H](C)[C@H]1CC[C@H]2[C@@H](OC(=O)c3cc(O)c(O)c(O)c3)CCC[C@]12C`, for which the inhibition entry is “Dose-dependent effect”.

Take `CC(C)CCC[C@@H](C)[C@H]1CC[C@H]2[C@@H](OC(=O)c3ccc(N)cc3)CCC[C@]12C`: the inhibition entry was “Dose-dependent effect”.

With `CC(C)CCC[C@@H](C)[C@H]1CC[C@H]2[C@@H](OC(=O)c3cc(O)cc(O)c3)CCC[C@]12C`, the inhibition result was “Dose-dependent effect”.

Staying with this assay, now noted: C3H 10T1/2, 24 h.
The molecule `CC(C)CCC[C@@H](C)[C@H]1CC[C@H]2[C@@H](OC(=O)c3cc(O)c(O)c(O)c3)CCC[C@]12C` showed an IC50 of 1.1 µM.

Take `CC(C)CCC[C@@H](C)[C@H]1CC[C@H]2[C@@H](OC(=O)c3ccc(N)cc3)CCC[C@]12C`: half-maximal inhibition (IC50) was put at 1 µM.

`CC(C)CCC[C@@H](C)[C@H]1CC[C@H]2[C@@H](OC(=O)c3cc(O)cc(O)c3)CCC[C@]12C` registered a half-inhibitory concentration (IC50) of 1.8 µM.

For the next assay, the target named is T2, Vitamin D3 receptor (Mus musculus) (UniProt P48281).
T2 sequence (whole entry): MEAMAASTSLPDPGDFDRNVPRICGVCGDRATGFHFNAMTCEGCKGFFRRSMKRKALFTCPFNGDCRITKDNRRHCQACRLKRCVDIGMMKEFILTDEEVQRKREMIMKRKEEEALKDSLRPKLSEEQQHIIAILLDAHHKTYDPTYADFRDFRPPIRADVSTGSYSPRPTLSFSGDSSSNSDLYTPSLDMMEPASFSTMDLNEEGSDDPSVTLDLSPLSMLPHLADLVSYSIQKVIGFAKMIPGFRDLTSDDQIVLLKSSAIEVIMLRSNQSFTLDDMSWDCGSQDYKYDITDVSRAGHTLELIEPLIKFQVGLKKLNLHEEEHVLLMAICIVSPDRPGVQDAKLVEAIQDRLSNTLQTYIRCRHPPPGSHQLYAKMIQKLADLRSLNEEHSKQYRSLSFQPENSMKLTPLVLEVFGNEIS
In words: Activation of VDR in mouse ASZ001 cells assessed as upregulation of CYP24A1 mRNA expression at 5 uM after 24 hrs by RT-PCR analysis relative to DMSO-treated control. In kind it is cell-based.
Conditions: not given
The essentials: (§3)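 Cyp24A1 mRNA read by qPCR after 24 h exposure at 5 μM. Up-regulation normalized to DMSO control, set to 1.0.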
As to `CC(C)CCC[C@@H](C)[C@H]1CC[C@H]2[C@@H](OC(=O)c3cc(O)c(O)c(O)c3)CCC[C@]12C`, the fold change (FC) was 1.3.

On to `CC(C)CCC[C@@H](C)[C@H]1CC[C@H]2[C@@H](OC(=O)c3ccc(N)cc3)CCC[C@]12C`, for which the fold change (FC) was determined as 2.1.

As to `CC(C)CCC[C@@H](C)[C@H]1CC[C@H]2[C@@H](OC(=O)c3cc(O)cc(O)c3)CCC[C@]12C`, the fold change (FC) came out at 3.6.

For a further assay, the target named is T2, Vitamin D3 receptor (Mus musculus). Description: Activation of VDR in mouse C3H10T1/2 cells assessed as upregulation of CYP24A1 mRNA expression at 5 uM after 24 hrs by RT-PCR analysis relative to DMSO-treated control. In kind it is cell-based. The note with it: C3H 10T1/2. In outline: as §3
For the molecule `CC(C)CCC[C@@H](C)[C@H]1CC[C@H]2[C@@H](OC(=O)c3cc(O)c(O)c(O)c3)CCC[C@]12C`, the fold change (FC) came to 11.

`CC(C)CCC[C@@H](C)[C@H]1CC[C@H]2[C@@H](OC(=O)c3ccc(N)cc3)CCC[C@]12C`: the fold change (FC) is 140.

On to `CC(C)CCC[C@@H](C)[C@H]1CC[C@H]2[C@@H](OC(=O)c3cc(O)cc(O)c3)CCC[C@]12C`, for which the fold change (FC) stood at 19.

In the next assay the target is T1, Vitamin D3 receptor (Homo sapiens). In words: Activation of VDR in human DaOY cells assessed as upregulation of CYP24A1 mRNA expression at 5 uM after 24 hrs by RT-PCR analysis relative to DMSO-treated control. Format: cell-based.
Conditions: not given
The essentials: as §3
Consider `CC(C)CCC[C@@H](C)[C@H]1CC[C@H]2[C@@H](OC(=O)c3cc(O)c(O)c(O)c3)CCC[C@]12C`, for which the fold change (FC) was 1.

For `CC(C)CCC[C@@H](C)[C@H]1CC[C@H]2[C@@H](OC(=O)c3ccc(N)cc3)CCC[C@]12C`, the fold change (FC) worked out at 2.2.

With `CC(C)CCC[C@@H](C)[C@H]1CC[C@H]2[C@@H](OC(=O)c3cc(O)cc(O)c3)CCC[C@]12C`, the fold change (FC) worked out at 0.3.

Test system in the next assay: not listed separately
In words: Inhibition of hedgehog signaling pathway-mediated PTCH mRNA expression in mouse C3H10T1/2 cells after 24 hrs by RT-PCR analysis. Format: cell-based. The conditions noted are these: C3H 10T1/2, 24 h. In outline: as §2
Turning to `CC(C)CCC[C@@H](C)[C@H]1CC[C@H]2[C@@H](OC(=O)c3cc(O)c(O)c(O)c3)CCC[C@]12C`, the midpoint of inhibition, the IC50, lay at 1.3 µM.

With `CC(C)CCC[C@@H](C)[C@H]1CC[C@H]2[C@@H](OC(=O)c3ccc(N)cc3)CCC[C@]12C`, the IC50 was found to be 2.9 µM.

With `CC(C)CCC[C@@H](C)[C@H]1CC[C@H]2[C@@H](OC(=O)c3cc(O)cc(O)c3)CCC[C@]12C`, half-maximal inhibition (IC50) required 4.5 µM.
